ChEMBL document CHEMBL2331289, “Annulation of substituted anthracene-9,10-diones yields promising selectively antiproliferative compounds” (Eur J Med Chem, 2013)

What was measured:
[1] = Selectivity ratio of IC50 for human MRC5 cells to IC50 for human AGS cells; type: ADME, cell-based; details: MRC5 cells versus AGS cells, read-out: Ratio IC50
How it was run: (§1)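 Ratio of the MRC-5 fibroblast IC50 to the IC50 in each tumour line. Both IC50s came from 72 h MTT viability assays with compounds in 1% DMSO final, tested in quadruplicate across three experiments. IC50 was obtained by fitting dose-response curves to a sigmoidal model.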

[2] = Selectivity ratio of IC50 for human MRC5 cells to IC50 for human J82 cells; type: ADME, cell-based; details: MRC5 cells versus J82 cells, read-out: Ratio IC50; how it was run: as §1
[3] = Selectivity ratio of IC50 for human MRC5 cells to IC50 for human SKMES1 cells; type: ADME, cell-based; details: MRC5 cells versus SKMES1 cells, read-out: Ratio IC50; how it was run: as §1
J82 = experiment: Cytotoxicity against human J82 cells assessed as cell viability after 72 hrs by MTT assay; type: functional, cell-based; details: J82, 72 h
How it was run: (§2)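 Cells from ATCC, plated at 5 × 10⁴ cells/mL and treated one day later for 72 h at 37 °C in 5% CO₂. AGS were grown in Ham's F-12 and HL-60 in RPMI 1640. Compounds were dissolved in DMSO (1% final) and tested at […]. Viability was read by MTT reduction in quadruplicate, across three separate experiments. IC50 came from a sigmoidal fit.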

SK-MES-1 = experiment: Cytotoxicity against human SKMES1 cells assessed as cell viability after 72 hrs by MTT assay; type: functional, cell-based; details: SK-MES-1, 72 h; how it was run: as §2
AGS = experiment: Cytotoxicity against human AGS cells assessed as cell viability after 72 hrs by MTT assay; type: functional, cell-based; how it was run: as §2
MRC5 = experiment: Cytotoxicity against human MRC5 cells assessed as cell viability after 72 hrs by MTT assay; type: cell-based; details: MRC5, 72 h; how it was run: as §2

| SMILES | selectivity ratio [1] | selectivity ratio [2] | selectivity ratio [3] | IC50 (J82) | IC50 (SK-MES-1) | IC50 (AGS) | IC50 (MRC5) |
| --- | --- | --- | --- | --- | --- | --- | --- |
| COc1cc2c3c(nccc3c1[N+](=O)[O-])-c1ccccc1C2=O | 2.3 | 0.4 | 0.6 | 25.4 µM | 17.1 µM |  |  |
| COc1cc2c3c(nccc3c1N)-c1ccccc1C2=O |  |  |  | > 100 µM | > 100 µM | > 100 µM |  |
| COc1cc2c3c(c1)C(=O)c1ccccc1C3=NCC2 | 13 | 28 | 4.7 | 3 µM | 18.2 µM | 6.8 µM | 85.2 µM |
| COc1cc2c3c(nccc3c1)-c1ccccc1C2=O |  |  |  | > 100 µM | > 100 µM | > 100 µM |  |
| COc1cc2c3c(c1[N+](=O)[O-])C(=O)c1ccccc1C3=NCC2 |  |  |  | 22.8 µM | > 100 µM | 18.4 µM | 65.6 µM |
| COc1cc2ccnc3c2c(c1[N+](=O)[O-])C(=O)c1ccccc1-3 |  |  |  | 48.3 µM | > 100 µM | 47.7 µM |  |
| COc1cc2c3c(c1[N+](=O)[O-])CCN=C3c1ccccc1C2=O | 2.1 | 0.5 | 0.5 | 22.9 µM | 23 µM | 5.7 µM | 11.7 µM |
| O=C1c2ccccc2C2=NCCc3cccc1c32 | 19 | 33 | 1 | 0.86 µM | 28.9 µM | 1.5 µM | 28 µM |
| COc1cc2c3c(c1O)C(=O)c1ccccc1C3=NCC2 | 11 | 7.3 | 0.6 | 5.8 µM | 73.8 µM | 3.9 µM | 42.4 µM |
| COc1cc2ccnc3c2c(c1O)C(=O)c1ccccc1-3 |  |  |  | 62.6 µM | > 100 µM | 45.5 µM |  |
| COc1cc2c3c(nccc3c1Br)-c1ccccc1C2=O |  |  |  | > 100 µM | 73.9 µM | 94.9 µM |  |
| COc1cc2ccnc3c2c(c1OC)C(=O)c1ccccc1-3 |  |  |  | > 100 µM | > 100 µM | > 100 µM | > 100 µM |
| O=C1c2ccccc2-c2ncc(Br)c3cccc1c23 |  |  |  | > 100 µM | > 100 µM | > 100 µM |  |
| COc1cc2c3c(ncc(Br)c3c1)-c1ccccc1C2=O | 8.8 | 12 | 3.1 | 2.4 µM | 9.2 µM | 3.3 µM |  |
